From ChEMBL document CHEMBL1124416, “5-(1-piperazinyl)-1H-1,2,4-triazol-3-amines as antihypertensive agents” (1989)

Assays:
[1] = tested on: Rattus norvegicus; assay: The antihypertensive activity was assessed by measuring the mean arterial blood pressure in rats when administered at 50 mg/kg; format: functional
In short: (§1)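 16-week-old male SH rats (Okamoto) were dosed by oral gavage in 3% starch in normal saline (2 mL/kg), plus an oral saline load of 25 mL/kg. They were redosed at 24 h without the saline load. MABP and HR were taken by direct femoral arterial puncture under local anesthesia 4 h after the second dose. HR was rounded to 10 bpm.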

[2] = tested on: Rattus norvegicus; assay: Effect on the cardiovascular response to isoproterenol challenge was measured in conscious spontaneously hypertensive rats administered perorally at 8 mL/100 g; format: functional, Heart
[3] = tested on: Rattus norvegicus; assay: Effect on the cardiovascular response to angiotensin II challenge was measured in conscious spontaneously hypertensive rats administered perorally at 50 mg/kg; format: functional, Heart; conditions: route oral
[4] = tested on: Rattus norvegicus; assay: Effect on the cardiovascular response to isoproterenol challenge was measured in conscious spontaneously hypertensive rats administered perorally at 50 mg/kg; format: functional, Heart; conditions: route oral
[5] = tested on: Rattus norvegicus; assay: Effect on the cardiovascular response to ACH challenge was measured in conscious spontaneously hypertensive rats administered perorally at 8 mL/100 g; format: functional, Heart
[6] = tested on: Rattus norvegicus; assay: Effect on the cardiovascular response to epinephrine (2ug/kg, iv) challenge was measured in conscious spontaneously hypertensive rats administered perorally at 50 mg/kg; format: functional, Heart; conditions: route oral
In short: (§2)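 Male Okamoto-Aoki SHR, about 350 g, conscious, held supine with elastic tape; tail base locally anesthetized with 2% procaine sc. Control responses were recorded first. Vehicle (10 mL/kg) or compound was then given orally, and challenges were repeated 1 h later. Challenges were a 75° tilt for 30 s and iv agonists (epinephrine 1 or 2 μg/kg). Read-out was change in MABP (mmHg); paired Student's t test.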

[7] = tested on: Rattus norvegicus; assay: Effect on the cardiovascular response to DMPP challenge was measured in conscious spontaneously hypertensive rats administered perorally at 50 mg/kg; format: functional, Heart; conditions: route oral
[8] = tested on: Rattus norvegicus; assay: Effect on the cardiovascular response to epinephrine (1ug/kg, iv) challenge was measured in conscious spontaneously hypertensive rats administered perorally at 50 mg/kg; format: functional, Heart; conditions: route oral; in short: as §2
[9] = tested on: Rattus norvegicus; assay: Effect on the cardiovascular response to norepinephrine challenge was measured in conscious spontaneously hypertensive rats administered perorally at 1 mL/100g; format: functional, Heart
[10] = tested on: Rattus norvegicus; assay: Effect on the cardiovascular response to ACH challenge was measured in conscious spontaneously hypertensive rats administered perorally at 1 mL/100g; format: functional, Heart
[11] = tested on: Rattus norvegicus; assay: Effect on the cardiovascular response to norepinephrine challenge was measured in conscious spontaneously hypertensive rats administered perorally at 8 mL/100 g; format: functional, Heart
[12] = tested on: Rattus norvegicus; assay: Effect on the cardiovascular response to angiotensin II challenge was measured in conscious spontaneously hypertensive rats administered perorally at 8 mL/100 g; format: functional, Heart
[13] = tested on: Rattus norvegicus; assay: Effect on the cardiovascular response to isoproterenol challenge was measured in conscious spontaneously hypertensive rats administered perorally at 1 mL/100g; format: functional, Heart
[14] = tested on: Rattus norvegicus; assay: Effect on the cardiovascular response to angiotensin II challenge was measured in conscious spontaneously hypertensive rats administered perorally at 1 mL/100g; format: functional, Heart
[15] = tested on: Rattus norvegicus; assay: Effect on the cardiovascular response to ACH challenge was measured in conscious spontaneously hypertensive rats administered perorally at 50 mg/kg; format: functional, Heart; conditions: route oral
[16] = tested on: Rattus norvegicus; assay: Effect on the cardiovascular response to norepinephrine challenge was measured in conscious spontaneously hypertensive rats administered perorally at 50 mg/kg; format: functional, Heart; conditions: route oral
[17] = tested on: Rattus norvegicus; assay: Assessment of antihypertensive activity at 100 mg/kg administered perorally by measuring the heart rate in rats; format: functional; conditions: route oral
[18] = organism: Rattus norvegicus; format: functional, Artery; conditions: dose 100 mg/kg; route oral
[19] = tested on: Rattus norvegicus; assay: The antihypertensive activity was assessed by measuring the mean arterial blood pressure in rats when administered at 25 mg/kg; format: functional; in short: as §1
[20] = tested on: Rattus norvegicus; assay: The antihypertensive activity was assessed by measuring the heart rate in rats when administered at 25 mg/kg; format: functional; in short: as §1
[21] = tested on: Rattus norvegicus; assay: Effect on the cardiovascular response to epinephrine (2ug/kg, iv) challenge was measured in conscious spontaneously hypertensive rats administered perorally at 1 mL/100g; format: functional, Heart; in short: as §2
[22] = tested on: Rattus norvegicus; assay: Effect on the cardiovascular response to DMPP challenge was measured in conscious spontaneously hypertensive administered perorally rats at 1 mL/100g; format: functional, Heart
[23] = tested on: Rattus norvegicus; assay: Effect on the […] was measured in conscious spontaneously hypertensive rat administered perorally at 1 mL/100g; format: functional, Heart
[24] = tested on: Rattus norvegicus; assay: Effect on the cardiovascular response to tyramine challenge was measured in conscious spontaneously hypertensive rats administered perorally at 8 mL/100 g; format: functional, Heart
[25] = tested on: Rattus norvegicus; assay: Effect on the cardiovascular response to tilt challenge was measured in conscious spontaneously hypertensive rats administered perorally at 50 mg/kg; format: functional, Heart; conditions: route oral; in short: as §2
[26] = tested on: Rattus norvegicus; assay: Effect on the cardiovascular response to tyramine challenge was measured in conscious spontaneously hypertensive rats administered perorally at 50 mg/kg; format: functional, Heart; conditions: route oral
[27] = tested on: Rattus norvegicus; assay: Effect on the cardiovascular response to epinephrine (1ug/kg, iv) challenge was measured in conscious spontaneously hypertensive rats administered perorally at 1 mL/100g; format: functional, Heart; in short: as §2
[28] = tested on: Rattus norvegicus; assay: Effect on the cardiovascular response to tilt challenge was measured in conscious spontaneously hypertensive rats administered perorally at 1 mL/100g; format: functional, Heart; in short: as §2
[29] = tested on: Rattus norvegicus; assay: The antihypertensive activity was assessed by measuring the heart rate in rats when administered at 50 mg/kg; format: functional; in short: as §1

Nc1n[nH]c(N2CCN(Cc3cccc(Cl)c3)CC2)n1
MABP [1]: 113 mmHg
MABP [2]: -49.8 delta mmHg
MABP [3]: 70.2 delta mmHg
MABP [4]: -46.7 delta mmHg
MABP [5]: -68.5 delta mmHg
MABP [6]: 50.7 delta mmHg
MABP [7]: 30.3 delta mmHg
MABP [8]: 29 delta mmHg
MABP [9]: 45.8 delta mmHg
MABP [10]: -54.5 delta mmHg
MABP [11]: 47.8 delta mmHg
MABP [12]: 55 delta mmHg
MABP [13]: -38.5 delta mmHg
MABP [14]: 49 delta mmHg
MABP [15]: -47 delta mmHg
MABP [16]: 63 delta mmHg
HR [17]: 300 beats min-1
MABP [18]: 89 mmHg
MABP [19]: 132 mmHg
HR [20]: 440 beats min-1
MABP [21]: 37.3 delta mmHg
MABP [22]: 52.5 delta mmHg
MABP [23]: 34.5 delta mmHg
MABP [24]: 35.3 delta mmHg
MABP [25]: 9.3 delta mmHg
MABP [26]: 34.8 delta mmHg
MABP [27]: 28.8 delta mmHg
MABP [28]: 17.3 delta mmHg
HR [29]: 440 beats min-1
